test system: not listed separately; test: Tmax in Sprague-Dawley rat plasma at 20 mg/kg, po; assay type: ADME, organism-based; set-up: dose 20 mg/kg, route oral; conditions: not given
How it was run: (§1)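 Sprague-Dawley rats were gavaged with 20 mg/kg in 23% hydroxypropyl-beta-cyclodextrin with 0.68% lactic acid; the screen co-dosed three compounds per animal. Blood was taken by cardiac puncture under CO2 anesthesia into sodium heparin at 0.25, 0.5, 1, 2, 4, 8, 12 and 24 h, from 3 rats per time point. Plasma was separated within 1 h. Plasma and brain levels were measured by LC/MS.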

| Structure (SMILES) | Tmax [h] |
| --- | --- |
| C[C@@H](NC(=O)[C@@H](CC(=O)N1CCC(N2CCCCC2)CC1)N1C(=O)[C@@H](N2C(=O)OC[C@@H]2c2ccccc2)[C@H]1/C=C/c1ccccc1)c1ccccc1 | 4 |
| CN(Cc1cccc(C(F)(F)F)c1)C(=O)[C@@H](CC(=O)N1CCC(N2CCCCC2)CC1)N1C(=O)[C@@H](N2C(=O)OC[C@@H]2c2ccccc2)[C@H]1/C=C/c1ccccc1 | 4 |

test system: not listed separately; test: Cmax in Sprague-Dawley rat brain at 20 mg/kg, po; assay type: ADME, organism-based; set-up: dose 20 mg/kg, route oral; conditions: not given; how it was run: as §1

| Structure (SMILES) | Cmax [ng/mL] |
| --- | --- |
| C[C@@H](NC(=O)[C@@H](CC(=O)N1CCC(N2CCCCC2)CC1)N1C(=O)[C@@H](N2C(=O)OC[C@@H]2c2ccccc2)[C@H]1/C=C/c1ccccc1)c1ccccc1 | 20 |
| CN(Cc1cccc(C(F)(F)F)c1)C(=O)[C@@H](CC(=O)N1CCC(N2CCCCC2)CC1)N1C(=O)[C@@H](N2C(=O)OC[C@@H]2c2ccccc2)[C@H]1/C=C/c1ccccc1 | 48 |

molecular target: Vasopressin V1a receptor (Homo sapiens, UniProt P37288); test: Binding affinity for human cloned vasopressin V1a receptor expressed in CHO cells; assay type: cell-based; conditions: not given
Sequence (P37288 whole entry): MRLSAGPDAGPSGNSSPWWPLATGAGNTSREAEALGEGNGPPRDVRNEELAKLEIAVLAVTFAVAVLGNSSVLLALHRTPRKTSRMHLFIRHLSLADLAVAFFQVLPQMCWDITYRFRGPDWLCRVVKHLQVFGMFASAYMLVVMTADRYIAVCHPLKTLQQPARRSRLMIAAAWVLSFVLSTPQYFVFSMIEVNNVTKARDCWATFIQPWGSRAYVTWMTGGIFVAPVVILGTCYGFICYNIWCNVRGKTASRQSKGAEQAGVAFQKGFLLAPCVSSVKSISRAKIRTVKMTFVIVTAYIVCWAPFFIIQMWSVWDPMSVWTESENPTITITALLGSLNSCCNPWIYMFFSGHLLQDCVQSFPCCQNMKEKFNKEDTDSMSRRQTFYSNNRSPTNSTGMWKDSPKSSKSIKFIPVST
How it was run: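 Whole-cell competition binding on CHO cells stably expressing human V1a, grown in alpha-MEM with 10% FBS and 250 ug/ml G418. Cells were plated at least 2 days ahead and incubated 30 min at 37 °C in HEPES/BSA/DMEM buffer (pH 7.0) with 1 nM [3H]AVP and 5 test concentrations (usually 0.1–1000 nM), in triplicate. Nonspecific binding was set with 100 nM AVP. Bound radioactivity was SDS-lysed and scintillation-counted. Curve-fit IC50 was converted to Ki with a 0.61 factor.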

| Structure (SMILES) | IC50 [nM] | Ki [nM] |
| --- | --- | --- |
| CC(C)(C)C(=O)C(C(=O)OCc1ccccc1)N1C(=O)[C@@H](N2C(=O)OC[C@@H]2c2ccccc2)[C@H]1/C=C/c1ccco1 (stereo not given in full) | 2 | – |
| O=C(NCc1cccc(C(F)(F)F)c1)[C@H](CCC(=O)N1CCC(CN2CCCCC2)CC1)N1C(=O)[C@@H](N2C(=O)OC[C@@H]2c2ccccc2)[C@H]1/C=C/c1ccccc1 | – | 1.95 |
| CCCN1CCN(C(=O)CC[C@@H](C(=O)NCc2cccc(C(F)(F)F)c2)N2C(=O)[C@@H](N3C(=O)OC[C@@H]3c3ccccc3)[C@H]2/C=C/c2ccccc2)CC1 | – | 1.19 |
| O=C(NCc1cccc(C(F)(F)F)c1)[C@H](CCC(=O)N1CCN(CCc2ccccc2)CC1)N1C(=O)[C@@H](N2C(=O)OC[C@@H]2c2ccccc2)[C@H]1/C=C/c1ccccc1 | – | 1.17 |
| O=C(NCc1cccc(C(F)(F)F)c1)[C@H](CC(=O)N1CCN(C2CCCCC2)CC1)N1C(=O)[C@@H](N2C(=O)OC[C@@H]2c2ccccc2)[C@H]1/C=C/c1ccccc1 | – | 30 |
| CC1(C(C(=O)OCc2ccccc2)N2C(=O)C(C)(C)[C@H]2/C=C/c2ccccc2)OCCO1 (stereo not given in full) | > 20000 | – |
| CC1(C(C(=O)OCc2ccccc2)N2C(=O)C(NC(=O)Nc3ccccc3)[C@H]2/C=C/c2ccccc2)OCCO1 (stereo not given in full) | > 5000 | – |
| C[C@@H](NC(=O)[C@H](CC(=O)N1CCC(CCN2CCCCC2)CC1)N1C(=O)[C@@H](N2C(=O)OC[C@@H]2c2ccccc2)[C@H]1/C=C/c1ccccc1)c1ccccc1 | – | 179 |
| C[C@H](NC(=O)[C@H](CC(=O)N1CCC(CCN2CCCCC2)CC1)N1C(=O)[C@@H](N2C(=O)OC[C@@H]2c2ccccc2)[C@H]1/C=C/c1ccccc1)c1ccccc1 | – | 8.7 |
| O=C(CC[C@@H](C(=O)NCc1cccc(C(F)(F)F)c1)N1C(=O)[C@@H](N2C(=O)OC[C@@H]2c2ccccc2)[C@H]1/C=C/c1ccccc1)NCCN1CCCCC1 | – | 9 |
| CC(C)(C)C(=O)C(C(=O)OCc1ccccc1)N1C(=O)[C@@H](N2C(=O)OC[C@@H]2c2ccccc2)[C@H]1CCc1ccccc1 (stereo not given in full) | > 500 | – |
| CC(C)C[C@@H](C(=O)NCc1ccccc1)N1C(=O)[C@@H](N2C(=O)OC[C@@H]2c2ccccc2)[C@H]1/C=C/c1ccccc1 | 128 | – |
| O=C(OCc1ccccc1)C(C(=O)c1ccccc1)N1C(=O)[C@@H](N2C(=O)OC[C@@H]2c2ccccc2)[C@H]1/C=C/c1ccccc1 (stereo not given in full) | 100 | – |
| O=C(NCc1cccc(C(F)(F)F)c1)[C@H](CC(=O)N1CCC(CCN2CCCCC2)CC1)N1C(=O)[C@@H](N2C(=O)OC[C@@H]2c2ccccc2)[C@H]1/C=C/c1ccccc1 | – | 23 |
| O=C(NCc1cccc(C(F)(F)F)c1)[C@@H](CCC(=O)N1CCC(N2CCCCC2)CC1)N1C(=O)[C@@H](N2C(=O)OC[C@@H]2c2ccccc2)[C@H]1/C=C/c1ccccc1 | – | 30 |
| O=C(NCc1ccc(F)c(C(F)(F)F)c1)[C@H](CCC(=O)N1CCN(C2CCCCC2)CC1)N1C(=O)[C@@H](N2C(=O)OC[C@@H]2c2ccccc2)[C@H]1/C=C/c1ccccc1 | – | < 30 |
| O=C(NCc1cccc(C(F)(F)F)c1)[C@H](CCC(=O)N1CCN(C2CCCCC2)CC1)N1C(=O)[C@@H](N2C(=O)OC[C@@H]2c2ccccc2)[C@H]1/C=C/c1ccccc1 | – | 0.27 |
| CC1(C(C(=O)OCc2ccccc2)N2C(=O)[C@@H](N3C(=O)c4ccccc4C3=O)[C@H]2/C=C/c2ccccc2)OCCO1 (stereo not given in full) | 61000 | – |
| CC(=O)NC1C(=O)N(C(C(=O)OCc2ccccc2)C2(C)OCCO2)[C@@H]1/C=C/c1ccccc1 (stereo not given in full) | > 20000 | – |
| CC1(C(C(=O)OCc2ccccc2)N2C(=O)C(N)[C@H]2/C=C/c2ccccc2)OCCO1 (stereo not given in full) | > 20000 | – |

The remaining lines, values ahead:

| IC50 [nM] | Ki [nM] | Structure (SMILES) |
| --- | --- | --- |
| 1000 | – | CC(C)C[C@@H](C(=O)NCc1ccccc1Cl)N1C(=O)[C@@H](N2C(=O)OC[C@@H]2c2ccccc2)[C@H]1/C=C/c1ccccc1 |
| – | > 6 | C[C@@H](NC(=O)[C@H](CC(=O)N1CCC(N2CCCCC2)CC1)N1C(=O)[C@@H](N2C(=O)OC[C@@H]2c2ccccc2)[C@H]1/C=C/c1ccccc1)c1cccc(C(F)(F)F)c1 |
| – | > 12 | O=C(NCc1cccc(C(F)(F)F)c1)[C@@H](CCC(=O)N1CCN(CC2CCCCC2)CC1)N1C(=O)[C@@H](N2C(=O)OC[C@@H]2c2ccccc2)[C@H]1/C=C/c1ccccc1 |
| 262 | – | CC(C)C[C@@H](C(=O)NCc1ccc(Cl)cc1)N1C(=O)[C@@H](N2C(=O)OC[C@@H]2c2ccccc2)[C@H]1/C=C/c1ccccc1 |
| – | 1.27 | C[C@@H](NC(=O)[C@@H](CC(=O)N1CCC(N2CCCCC2)CC1)N1C(=O)[C@@H](N2C(=O)OC[C@@H]2c2ccccc2)[C@H]1/C=C/c1ccccc1)c1cccc(C(F)(F)F)c1 [SRX246] |
| 54 | – | CC(C)C[C@@H](C(=O)N1CCC(N2CCCCC2)CC1)N1C(=O)[C@@H](N2C(=O)OC[C@@H]2c2ccccc2)[C@H]1/C=C/c1ccccc1 |
| 400 | – | O=C(CN1C(=O)[C@@H](N2C(=O)OC[C@@H]2c2ccccc2)[C@H]1/C=C/c1ccccc1)OCc1ccccc1 |
| – | > 600 | CN(C)CCNC(=O)[C@H](CC(=O)NCc1cccc(C(F)(F)F)c1)N1C(=O)[C@@H](N2C(=O)OC[C@@H]2c2ccccc2)[C@H]1/C=C/c1ccccc1 |
| – | > 600 | CN(C)CCCNC(=O)[C@H](CC(=O)NCc1cccc(C(F)(F)F)c1)N1C(=O)[C@@H](N2C(=O)OC[C@@H]2c2ccccc2)[C@H]1/C=C/c1ccccc1 |
| 45 | – | CC1(C(C(=O)OCc2ccccc2)N2C(=O)[C@@H](N3C(=O)OC[C@@H]3c3ccccc3)[C@H]2/C=C/c2ccccc2)OCCO1 (stereo not given in full) |
| 85 | – | CC(C)(C)C(=O)[C@@H](C(=O)N1CCC(CCN2CCCCC2)CC1)N1C(=O)[C@@H](N2C(=O)OCC2c2ccccc2)C1/C=C/c1ccccc1 (single isomer, unassigned) |
| 405 | – | CC1(C(C(=O)OCC[Si](C)(C)C)N2C(=O)[C@@H](N3C(=O)OC[C@@H]3c3ccccc3)[C@H]2/C=C/c2ccccc2)OCCO1 (stereo not given in full) |
| – | < 60 | O=C(NCc1cccc(C(F)(F)F)c1)[C@H](CC(=O)N1CCN(CCN2CCCC2)CC1)N1C(=O)[C@@H](N2C(=O)OC[C@@H]2c2ccccc2)[C@H]1/C=C/c1ccccc1 |
| – | 27.5 | O=C(NCc1cccc(C(F)(F)F)c1)[C@@H](CC(=O)N1CCN(N2CCCC2)CC1)N1C(=O)[C@@H](N2C(=O)OC[C@@H]2c2ccccc2)[C@H]1/C=C/c1ccccc1 |
| – | < 60 | O=C(NCc1cccc(C(F)(F)F)c1)[C@H](CC(=O)N1CCN(C2CCCC2)CC1)N1C(=O)[C@@H](N2C(=O)OC[C@@H]2c2ccccc2)[C@H]1/C=C/c1ccccc1 |
| > 20000 | – | CC(C)(C)C(=O)C(C(=O)OCc1ccccc1)N1C(=O)[C@@H](N2C(=O)OC[C@@H]2c2ccccc2)[C@H]1C=O (stereo not given in full) |
| – | 6100 | O=C(C[C@@H](C(=O)N1CCN(CCc2ccccc2)CC1)N1C(=O)[C@@H](N2C(=O)OC[C@@H]2c2ccccc2)[C@H]1/C=C/c1ccccc1)NCc1cccc(C(F)(F)F)c1 |
| > 5000 | – | CC1(C(C(=O)O)N2C(=O)[C@@H](N3C(=O)OC[C@@H]3c3ccccc3)[C@H]2/C=C/c2ccccc2)OCCO1 (stereo not given in full) |

test system: not listed separately; test: Half life in Sprague-Dawley rat plasma at 20 mg/kg, po; assay type: ADME, organism-based; set-up: dose 20 mg/kg, route oral; conditions: not given; how it was run: as §1

| Structure (SMILES) | half-life [h] |
| --- | --- |
| C[C@@H](NC(=O)[C@@H](CC(=O)N1CCC(N2CCCCC2)CC1)N1C(=O)[C@@H](N2C(=O)OC[C@@H]2c2ccccc2)[C@H]1/C=C/c1ccccc1)c1ccccc1 | 2.5 |
| CN(Cc1cccc(C(F)(F)F)c1)C(=O)[C@@H](CC(=O)N1CCC(N2CCCCC2)CC1)N1C(=O)[C@@H](N2C(=O)OC[C@@H]2c2ccccc2)[C@H]1/C=C/c1ccccc1 | 4 |

test system: not listed separately; test: Cmax in Sprague-Dawley rat plasma at 20 mg/kg, po; assay type: ADME, organism-based; set-up: dose 20 mg/kg, route oral; conditions: not given; how it was run: as §1

| Structure (SMILES) | Cmax [ng/mL] |
| --- | --- |
| C[C@@H](NC(=O)[C@@H](CC(=O)N1CCC(N2CCCCC2)CC1)N1C(=O)[C@@H](N2C(=O)OC[C@@H]2c2ccccc2)[C@H]1/C=C/c1ccccc1)c1ccccc1 | 100 |
| O=C(NCc1cccc(C(F)(F)F)c1)[C@@H](CC(=O)N1CCC(N2CCCCC2)CC1)N1C(=O)[C@@H](N2C(=O)OC[C@@H]2c2ccccc2)[C@H]1/C=C/c1ccccc1 | 50 |
| CN(Cc1cccc(C(F)(F)F)c1)C(=O)[C@@H](CC(=O)N1CCC(N2CCCCC2)CC1)N1C(=O)[C@@H](N2C(=O)OC[C@@H]2c2ccccc2)[C@H]1/C=C/c1ccccc1 | 160 |

test system: not listed separately; test: Drug level in dog brain at 10 mg/kg, po after 4 hrs; assay type: ADME, organism-based, Canis lupus familiaris; set-up: dose 10 mg/kg, route oral; conditions: read-out: Drug uptake
How it was run: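 A single dog received an oral dose of 10 mg/kg in 10% DMSO/90% PEG300. Brain regions (cortex, brain stem, cerebellum, hypothalamus, hippocampus) and blood were frozen and stored at −70 °C. Samples were homogenized in pH 9.4 buffer, extracted with ethyl acetate with an extraction reference added, reconstituted in acetonitrile, and quantified by ESI LC/MS/MS against spiked control brain standards.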

| Structure (SMILES) | concentration at 4 h [nM] |
| --- | --- |
| CC(C)C[C@@H](C(=O)N1CCC(CCN2CCCCC2)CC1)N1C(=O)[C@@H](N2C(=O)OC[C@@H]2c2ccccc2)[C@H]1/C=C/c1ccccc1 | 100 |

test system: not listed separately; test: Half life in Sprague-Dawley rat brain at 20 mg/kg, po; assay type: ADME, organism-based; set-up: dose 20 mg/kg, route oral; conditions: not given; how it was run: as §1

| Structure (SMILES) | half-life [h] |
| --- | --- |
| C[C@@H](NC(=O)[C@@H](CC(=O)N1CCC(N2CCCCC2)CC1)N1C(=O)[C@@H](N2C(=O)OC[C@@H]2c2ccccc2)[C@H]1/C=C/c1ccccc1)c1ccccc1 | 6 |
| CN(Cc1cccc(C(F)(F)F)c1)C(=O)[C@@H](CC(=O)N1CCC(N2CCCCC2)CC1)N1C(=O)[C@@H](N2C(=O)OC[C@@H]2c2ccccc2)[C@H]1/C=C/c1ccccc1 | 6 |

— ChEMBL document CHEMBL1146370 (Bioorg Med Chem, 2007)
